{
  "source": "paper PMC5659729",
  "about": "(Life sciences, 2017)",
  "key": {"TxB2/PGE2": {"system": "TxB2/PGE2", "test": "PGE2 and TxB2 in plasma", "assay_type": "in vivo, mice", "settings": "for Level of TxB2/PGE2 in plasma of DCF treated mice: TPPU 0.1 mg/kg or omeprazole 50 mg/kg + DCF 100 mg/kg"}, "TNF-α": {"system": "TNF-α", "test": "Inflammatory marker in serum by ELISA", "assay_type": "in vivo, mice", "settings": "for Level of TNF-α in serum versus DCF: pre-treatment TPPU 0.1 mg/kg or OME 50 mg/kg before DCF 100 mg/kg"}, "[1]": {"test": "Quantification of drugs in plasma by LC-MS/MS", "assay_type": "in vivo, mice", "settings": "for Alterations in blood levels when TPPU and DCF co-administered: TPPU 0.1 mg/kg/day + DCF 100 mg/kg"}, "IL-6": {"system": "IL-6", "test": "Inflammatory marker in serum by ELISA", "assay_type": "in vivo, mice", "settings": "for Level of IL-6 in serum versus vehicle: DCF 100 mg/kg p.o. single dose; for Level of IL-6 in serum versus DCF: pre-treatment TPPU 0.1 mg/kg or OME 50 mg/kg before DCF 100 mg/kg", "method_in_brief": "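Blood without anticoagulant was collected at sacrifice 6 h post-dose and spun at 4 °C. Serum IL-6 was measured with a pre-coated mouse ELISA kit, in duplicate, n=3–4 animals, reported as mean ± SD.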"}, "[2]": {"test": "Quantification of pH in gastric content", "assay_type": "in vivo, mice", "settings": "DCF 100 mg/kg single dose; TPPU 0.1 mg/kg 7 days + DCF; omeprazole 50 mg/kg 5 days + DCF"}, "Swiss Webster mice": {"system": "Swiss Webster mice", "test": "Diclofenac-induced gastric ulcers, ulcer index scoring", "assay_type": "in vivo"}, "gastric epithelial cells": {"system": "gastric epithelial cells", "test": "TUNEL assay of gastric cell apoptosis", "assay_type": "in vivo, mice", "settings": "for DCF-induced apoptosis of stomach epithelial cells (TUNEL) versus DCF: pre-treatment TPPU 0.1 mg/kg or OME 50 mg/kg before DCF 100 mg/kg"}, "[3]": {"system": "gastric mucosa of Swiss Webster mice", "test": "Histopathological evaluation of stomach sections", "assay_type": "in vivo", "settings": "DCF 100 mg/kg alone or after TPPU 0.1 mg/kg or OME 50 mg/kg"}, "CYP3A4": {"system": "CYP3A4", "settings": "cited from earlier work"}, "[4]": {"settings": "cited from earlier work"}, "[5]": {"settings": "16 h after radioactive omeprazole administration; cited from earlier work"}, "COX": {"system": "COX", "test": "PGE2 in stomach as marker of COX activity", "assay_type": "in vivo, mice", "settings": "TPPU 0.1 mg/kg or OME 50 mg/kg + DCF 100 mg/kg"}, "[6]": {"settings": "mice; cited from earlier work"}, "recombinant mouse sEH": {"system": "recombinant mouse sEH", "settings": "affinity purified recombinant mouse sEH; cited from earlier work"}, "[7]": {"system": "DCF-induced intestinal ulcers", "settings": "cited from earlier work"}, "[8]": {"system": "piroxicam-induced inflammatory bowel disease", "settings": "cited from earlier work"}},
  "note": "Entries after “also recorded” stand apart in the source; their conditions may differ.",
  "data": [
    {"smiles": "O=C(O)Cc1ccccc1Nc1c(Cl)cccc1Cl", "note": "[Diclofenac, diclofenac sodium]", "values": [
      {"measurement": "Levels of TxB2/PGE2 in plasma versus vehicle", "setting": "TxB2/PGE2; DCF 100 mg/kg", "value": "significantly decreased"},
      {"measurement": "Levels of PGE2 in plasma versus vehicle", "setting": "TxB2/PGE2; data not shown", "value": "not statistically (data not shown) different"},
      {"measurement": "Level of TxB2 in plasma", "setting": "TxB2/PGE2; mice treated with only DCF, level of detection 20 pM", "value": "< 20", "unit": "pM"},
      {"measurement": "Level of TNF-α in serum versus vehicle", "setting": "TNF-α; DCF 100 mg/kg p.o. single dose", "value": "significant increase (p < 0.05); also recorded: increased level of TNF-α significantly"},
      {"measurement": "concentration at 6 h", "setting": "[1]; Swiss Webster, mouse, plasma, oral, Mean plasma concentration of DCF, mice that received DCF or DCF + TPPU", "value": 4000, "unit": "ng/mL"},
      {"measurement": "Alterations in blood levels when TPPU and DCF co-administered", "setting": "[1]", "value": "not observed"},
      {"measurement": "Mean plasma concentration of diclofenac, diclofenac only versus DCF + OME", "setting": "[1]; difference not significant, n=4", "value": "approximately 2 times"},
      {"measurement": "Level of IL-6 in serum versus vehicle", "setting": "IL-6", "value": "increased levels of IL-6 significantly"},
      {"measurement": "Level of IL-6 in serum versus vehicle", "setting": "IL-6; listed as DCF", "value": "significant increase (p < 0.05)"},
      {"measurement": "Effect on pH of stomach (gastric content)", "setting": "[2]", "value": "did not alter the pH of stomachs"},
      {"measurement": "Gastric ulcer score 18 h after dosing", "setting": "Swiss Webster mice; single DCF dose 100 mg/kg, 18 h", "value": "returned to normal levels"},
      {"measurement": "Apoptosis of stomach epithelial cells (TUNEL positive cells) versus vehicle", "setting": "gastric epithelial cells; DCF 100 mg/kg, listed as DCF", "value": "increased apoptosis significantly"},
      {"measurement": "Histopathological observation of gastric mucosa", "setting": "[3]", "value": "ulceration was observed"}
    ]},
    {"smiles": "COc1ccc2[nH]c([S+]([O-])Cc3ncc(C)c(OC)c3C)nc2c1", "note": "(stereo not shown) [Omeprazole]", "values": [
      {"measurement": "Effect on activity of CYP3A4", "setting": "CYP3A4", "value": "increase activity of CYP3A4"},
      {"measurement": "Level of TxB2/PGE2 in plasma of DCF treated mice", "setting": "TxB2/PGE2", "value": "increased the level of TxB2/PGE2"},
      {"measurement": "Level of TNF-α in serum versus DCF", "setting": "TNF-α; listed as OME", "value": "normalized the level of these cytokines"},
      {"measurement": "Half-life monitored in the blood", "setting": "[4]", "value": "5 to 15", "unit": "min"},
      {"measurement": "Level of IL-6 in serum versus DCF", "setting": "IL-6; listed as OME", "value": "normalized the level of these cytokines"},
      {"measurement": "Radioactivity of the stomach relative to blood", "setting": "[5]", "value": 100, "unit": "times"},
      {"measurement": "Effect on COX activity in stomach (level of PGE2) of DCF treated mice", "setting": "COX", "value": "did not increase the activity of COX"},
      {"measurement": "Incidence of ulceration relative to TPPU + DCF treated animals", "setting": "Swiss Webster mice; OME 50 mg/kg + DCF 100 mg/kg versus TPPU 0.1 mg/kg + DCF", "value": "higher"},
      {"measurement": "DCF-induced apoptosis of stomach epithelial cells (TUNEL) versus DCF", "setting": "gastric epithelial cells; listed as OME", "value": "decreased apoptosis significantly"},
      {"measurement": "Histopathological observation of gastric mucosa", "setting": "[3]", "value": "minimized gastric erosion"}
    ]},
    {"smiles": "CCC(=O)N1CCC(NC(=O)Nc2ccc(OC(F)(F)F)cc2)CC1", "note": "[TPPU, N-[1-(1-oxopropyl)-4-piperidinyl]-N′-[4-(trifluoromethoxy)phenyl)-urea]", "values": [
      {"measurement": "Level of TxB2/PGE2 in plasma of DCF treated mice", "setting": "TxB2/PGE2", "value": "increased the level of TxB2/PGE2"},
      {"measurement": "Level of TNF-α in serum versus DCF", "setting": "TNF-α", "value": "normalized the level of these cytokines; also recorded: decreased level of TNF-α significantly"},
      {"measurement": "Alterations in blood levels when TPPU and DCF co-administered", "setting": "[1]", "value": "[…]"},
      {"measurement": "Level of IL-6 in serum versus DCF", "setting": "IL-6", "value": "normalized the level of these cytokines; also recorded: decreased level of IL-6 significantly"},
      {"measurement": "Oral availability", "setting": "[6]", "value": "high oral availability"},
      {"measurement": "IC50", "setting": "recombinant mouse sEH", "value": "[…]"},
      {"measurement": "Effect on DCF-induced intestinal ulcers", "setting": "[7]", "value": "decreased DCF-induced intestinal ulcers"},
      {"measurement": "Effect on COX activity in stomach (level of PGE2) of DCF treated mice", "setting": "COX", "value": "did not increase the activity of COX"},
      {"measurement": "DCF-induced apoptosis of stomach epithelial cells (TUNEL) versus DCF", "setting": "gastric epithelial cells", "value": "decreased DCF-induced apoptosis of gastric cells; also recorded: decreased apoptosis significantly"},
      {"measurement": "Histopathological observation of gastric mucosa", "setting": "[3]", "value": "Ulceration was minimal"}
    ]},
    {"smiles": "O=C(NC12CC3CC(CC(C3)C1)C2)N[C@H]1CC[C@H](Oc2ccc(C(=O)O)cc2)CC1", "note": "[t-AUCB, trans-4-[4-(3-adamantan-1-yl-ureido)-cyclohexyloxy]-benzoic acid]", "values": [
      {"measurement": "Effect on piroxicam-induced inflammatory bowel disease", "setting": "[8]", "value": "decrease piroxicam (a COX inhibitor)-induced inflammatory bowel disease"}
    ]}
  ]
}
